By inhibition is commonly meant the share of the control response that was lost under treatment.

For one assay, the target named is P2Y purinoceptor 1 (Homo sapiens, UniProt P47900). Briefly: Ratio EC50 for ATP to compound for GFP tagged-human P2Y1 receptor expressed in human 1321N1 cells assessed as elevation in calcium level after 30 mins by fluorescence spectrophotometric analysis. It counts as functional, cell-based.
Assay [1] has as its target T1, Ectonucleotide pyrophosphatase/phosphodiesterase family member 3 (Homo sapiens) (UniProt O14638).
T1 sequence (whole entry): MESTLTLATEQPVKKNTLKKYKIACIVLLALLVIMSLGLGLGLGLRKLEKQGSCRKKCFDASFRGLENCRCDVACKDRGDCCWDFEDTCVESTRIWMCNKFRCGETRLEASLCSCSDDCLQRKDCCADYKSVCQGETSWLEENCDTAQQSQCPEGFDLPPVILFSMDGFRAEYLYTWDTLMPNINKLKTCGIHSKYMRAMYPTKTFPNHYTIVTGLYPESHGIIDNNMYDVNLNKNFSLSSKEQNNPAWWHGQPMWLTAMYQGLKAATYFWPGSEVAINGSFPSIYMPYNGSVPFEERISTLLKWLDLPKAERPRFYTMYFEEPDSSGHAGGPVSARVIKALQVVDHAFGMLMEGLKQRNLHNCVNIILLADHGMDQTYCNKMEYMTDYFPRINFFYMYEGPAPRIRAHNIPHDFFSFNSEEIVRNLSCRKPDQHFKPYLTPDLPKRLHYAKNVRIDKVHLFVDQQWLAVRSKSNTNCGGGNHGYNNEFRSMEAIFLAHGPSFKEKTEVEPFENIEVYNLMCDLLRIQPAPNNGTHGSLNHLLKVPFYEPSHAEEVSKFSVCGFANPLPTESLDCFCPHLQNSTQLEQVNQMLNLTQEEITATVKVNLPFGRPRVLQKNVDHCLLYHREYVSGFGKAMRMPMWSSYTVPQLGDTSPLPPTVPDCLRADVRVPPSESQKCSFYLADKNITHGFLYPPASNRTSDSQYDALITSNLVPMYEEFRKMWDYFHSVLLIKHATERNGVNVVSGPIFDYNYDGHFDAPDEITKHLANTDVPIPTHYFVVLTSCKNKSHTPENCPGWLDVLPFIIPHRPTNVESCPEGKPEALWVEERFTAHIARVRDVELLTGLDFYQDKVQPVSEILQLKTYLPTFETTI
The assay is described as follows: Inhibition of human NPP3 expressed in COS7 cells assessed as production of p-nitrophenol using pnp-TMP as the substrate at 100 uM after 15 mins by malachite green reagent method. It counts as cell-based. Conditions: COS-7. In a few lines:
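Human NPP1, NPP2 (membrane lysate or conditioned medium for the secreted form) or NPP3 from transfected COS-7 cells, preincubated 3 min at 37 °C in 50 mM Tris pH 8.5 buffer with CaCl2, NaCl and KCl. Substrate and inhibitor both at 100 μM final. pnp-TMP: p-nitrophenol read at 405 nm at 15 min. ATP or Ap5A: stopped at 30 min with perchloric acid, then HPLC. Results as % residual activity versus control; three to six experiments in triplicate.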

Assay [2] has as its target T2, Ectonucleoside triphosphate diphosphohydrolase 1 (Homo sapiens) (UniProt P49961).
T2 sequence (whole entry): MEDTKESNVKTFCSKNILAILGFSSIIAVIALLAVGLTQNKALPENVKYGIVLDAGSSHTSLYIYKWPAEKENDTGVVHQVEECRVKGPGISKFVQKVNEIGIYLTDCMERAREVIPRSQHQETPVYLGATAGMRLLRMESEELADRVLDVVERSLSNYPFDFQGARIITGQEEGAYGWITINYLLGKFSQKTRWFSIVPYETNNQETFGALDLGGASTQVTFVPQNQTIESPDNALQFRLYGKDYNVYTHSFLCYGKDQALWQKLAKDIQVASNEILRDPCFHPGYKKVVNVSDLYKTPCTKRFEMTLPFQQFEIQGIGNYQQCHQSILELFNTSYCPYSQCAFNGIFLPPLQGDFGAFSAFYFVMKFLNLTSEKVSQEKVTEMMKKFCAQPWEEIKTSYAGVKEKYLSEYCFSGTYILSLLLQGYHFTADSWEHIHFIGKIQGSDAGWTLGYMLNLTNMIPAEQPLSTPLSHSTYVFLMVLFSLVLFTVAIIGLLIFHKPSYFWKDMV
Briefly: Inhibition of human NTPDase1 expressed in COS7 cells assessed as amount of inorganic phosphate released using ATP as the substrate at 100 uM after 15 mins by malachite green reagent method. It is filed as cell-based. Conditions: COS-7. The method in brief:
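Protein extracts of transfected COS-7 cells (ecto-5'-nucleotidase: 100 μM AMP substrate; NTPDases: 100 μM ATP) were preincubated 3 min at 37 °C in Tris-Ringer pH 7.3 with inhibitor at 100 μM final. After 15 min, malachite green stop; Pi read at 630 nm. Activity given as % of substrate-only control. Mean ± SD of three experiments in triplicate.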

For assay [3], the target named is T3, Ectonucleotide pyrophosphatase/phosphodiesterase family member 1 (Homo sapiens) (UniProt P22413).
T3 sequence (whole entry): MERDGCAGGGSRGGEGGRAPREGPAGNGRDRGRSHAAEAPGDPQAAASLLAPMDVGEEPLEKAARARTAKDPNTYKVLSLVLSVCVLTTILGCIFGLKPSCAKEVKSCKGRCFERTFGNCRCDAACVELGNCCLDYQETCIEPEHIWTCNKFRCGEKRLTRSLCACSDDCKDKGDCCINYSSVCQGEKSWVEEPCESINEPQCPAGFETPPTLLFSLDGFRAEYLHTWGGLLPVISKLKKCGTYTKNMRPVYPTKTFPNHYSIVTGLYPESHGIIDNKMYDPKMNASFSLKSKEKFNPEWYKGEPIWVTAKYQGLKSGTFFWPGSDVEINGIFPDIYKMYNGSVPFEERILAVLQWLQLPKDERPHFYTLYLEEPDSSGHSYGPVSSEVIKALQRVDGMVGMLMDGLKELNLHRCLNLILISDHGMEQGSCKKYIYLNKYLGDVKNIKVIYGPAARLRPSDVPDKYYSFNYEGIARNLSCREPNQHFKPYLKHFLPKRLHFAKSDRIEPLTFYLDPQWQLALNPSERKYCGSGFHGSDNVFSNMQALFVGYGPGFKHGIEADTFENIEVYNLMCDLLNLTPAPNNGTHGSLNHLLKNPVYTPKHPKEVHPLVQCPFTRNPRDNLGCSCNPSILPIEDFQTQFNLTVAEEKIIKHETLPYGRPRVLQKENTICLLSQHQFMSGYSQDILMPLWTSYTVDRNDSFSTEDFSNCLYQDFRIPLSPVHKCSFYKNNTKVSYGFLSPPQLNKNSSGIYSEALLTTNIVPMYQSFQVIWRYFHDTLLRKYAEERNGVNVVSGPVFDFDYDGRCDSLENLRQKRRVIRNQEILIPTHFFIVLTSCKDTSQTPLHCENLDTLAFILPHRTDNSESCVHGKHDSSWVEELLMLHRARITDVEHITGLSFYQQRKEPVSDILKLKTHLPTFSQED
The assay is described as follows: Inhibition of human NPP1 in human Saos2 cells assessed as production of p-nitrophenol using pnp-TMP as the substrate […]. It counts as cell-based. Conditions: SAOS-2.

Each structure is given as a SMILES string. Calls of active or inactive are those of the source. The rule behind the calls is not given here. Where only a bound is given, the exact number is not on record here.

Chain of P2Y purinoceptor 1 (P47900 whole entry): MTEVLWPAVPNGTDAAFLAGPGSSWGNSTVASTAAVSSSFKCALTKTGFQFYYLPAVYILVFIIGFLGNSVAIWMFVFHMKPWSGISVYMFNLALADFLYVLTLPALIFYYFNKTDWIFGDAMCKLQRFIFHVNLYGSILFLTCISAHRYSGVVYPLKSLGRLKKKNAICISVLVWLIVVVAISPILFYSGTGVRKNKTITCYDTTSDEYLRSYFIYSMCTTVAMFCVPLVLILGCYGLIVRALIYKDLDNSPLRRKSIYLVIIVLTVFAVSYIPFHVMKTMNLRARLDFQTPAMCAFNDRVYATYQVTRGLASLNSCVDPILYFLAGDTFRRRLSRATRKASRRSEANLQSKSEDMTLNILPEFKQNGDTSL

Turning to `Nc1ncnc2c1ncn2[C@H]1C[C@H](O)[C@@H](COP(=O)(O)CP(=O)(O)OP(=O)(O)CP(=O)(O)OC[C@H]2O[C@@H](n3cnc4c(N)ncnc43)C[C@@H]2O)O1`, the Ratio EC50 on P2Y purinoceptor 1 came to 200. The inhibition in assay [1] is 30%; in assay [3], 80%. For the same compound, the inhibition result in assay [2] was “inactive”.
Take `Nc1ncnc2c1ncn2[C@@H]1O[C@H](COP(=O)(O)CP(=O)(O)OP(=O)(O)CP(=O)(O)OC[C@H]2O[C@@H](n3cnc4c(N)ncnc43)[C@H](O)[C@@H]2O)[C@@H](O)[C@H]1O`: the Ratio EC50 on P2Y purinoceptor 1 worked out at 60. The results for the inhibition in assay [1] and in assay [3] were 30% and 80%, respectively. For the same compound, the inhibition result in assay [2] is “inactive”.
In the case of `BP(=O)(OP(=O)(O)CP(=O)(O)OC[C@H]1O[C@@H](n2cnc3c(N)ncnc32)C[C@@H]1O)OP(=O)(O)CP(=O)(O)OC[C@H]1O[C@@H](n2cnc3c(N)ncnc32)C[C@@H]1O`, the Ratio EC50 at P2Y purinoceptor 1 is over 200. Further, the figures for the inhibition in assay [1] and in assay [3] were 30% and 90%, respectively. Also, in assay [2], the inhibition result is “inactive”.
For `BP(=O)(OP(=O)(O)CP(=O)(O)OC[C@H]1O[C@@H](n2cnc3c(N)ncnc32)[C@H](O)[C@@H]1O)OP(=O)(O)CP(=O)(O)OC[C@H]1O[C@@H](n2cnc3c(N)ncnc32)[C@H](O)[C@@H]1O`, in that order: 2, 30%, 90% and “inactive”.
